Reference: ChEMBL document CHEMBL3621107, “Ring fusion strategy for synthesis and lead optimization of sulfur-substituted anthra[1,2-c][1,2,5]thiadiazole-6,11-dione derivatives as promising scaffold of antitumor agents” (Eur J Med Chem, 2015)

Tests used:
Type in all cases: functional
TK-10 = test: Cytotoxicity against human TK10 cells assessed as cell growth at 10 uM after 48 hrs by SRB assay relative to control; settings: TK-10, 48 h, read-out: Activity
Outline: (§1)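 NCI-60 one-dose screen run by NCI DTP: each cell line exposed to a single 10 µM dose, and percentage growth recorded against untreated growth.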

SF-268 = test: Cytotoxicity against human SF268 cells assessed as cell growth at 10 uM after 48 hrs by SRB assay relative to control; settings: SF-268, 48 h, read-out: Activity
Outline: (§2)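 First-stage NCI DTP one-dose screen against the 60 human tumour cell line panel. Compounds were tested at a single 10 μM level, and results are given as growth percentage.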

COLO 205 = test: Cytotoxicity against human COLO205 cells assessed as cell growth at 10 uM after 48 hrs by SRB assay relative to control; settings: COLO 205, 48 h, read-out: Activity
Outline: (§3)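 First-stage NCI-60 screen by the NCI Developmental Therapeutics Program. Each compound was tested once at a single concentration of 10 μM against the 60-cell-line panel. Growth percentage was reported for each cell line.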

HT-29 = test: Cytotoxicity against human HT-29 cells assessed as cell growth at 10 uM after 48 hrs by SRB assay relative to control; settings: HT-29, 48 h, read-out: Activity; outline: as §3
SN12C = test: Cytotoxicity against human SN12C cells assessed as cell growth at 10 uM after 48 hrs by SRB assay relative to control; settings: read-out: Activity; outline: as §2
SNB-75 = test: Cytotoxicity against human SNB75 cells assessed as cell growth at 10 uM after 48 hrs by SRB assay relative to control; settings: SNB-75, 48 h, read-out: Activity; outline: as §1
NCI-H322M = test: Cytotoxicity against human NCI-H322M cells assessed as cell growth at 10 uM after 48 hrs by SRB assay relative to control; settings: read-out: Activity; outline: as §2
BT-549 = test: Cytotoxicity against human BT549 cells assessed as cell growth at 10 uM after 48 hrs by SRB assay relative to control; settings: BT-549, 48 h, read-out: Activity; outline: as §3
UACC-62 = test: Cytotoxicity against human UACC62 cells assessed as cell growth at 10 uM after 48 hrs by SRB assay relative to control; settings: UACC-62, 48 h, read-out: Activity; outline: as §1
RXF 393 = test: Cytotoxicity against human RXF393 cells assessed as cell growth at 10 uM after 48 hrs by SRB assay relative to control; settings: RXF 393, 48 h, read-out: Activity; outline: as §2
SR = test: Cytotoxicity against human SR cells assessed as cell growth at 10 uM after 48 hrs by SRB assay relative to control; settings: read-out: Activity; outline: as §1
DU-145 = test: Cytotoxicity against human DU145 cells assessed as cell growth at 10 uM after 48 hrs by SRB assay relative to control; settings: DU-145, 48 h, read-out: Activity; outline: as §3
OVCAR-3 = test: Cytotoxicity against human OVCAR3 cells assessed as cell growth at 10 uM after 48 hrs by SRB assay relative to control; settings: OVCAR-3, 48 h, read-out: Activity; outline: as §2
SK-MEL-28 = test: Cytotoxicity against human SK-MEL-28 cells assessed as cell growth at 10 uM after 48 hrs by SRB assay relative to control; settings: SK-MEL-28, 48 h, read-out: Activity; outline: as §2
IGROV-1 = test: Cytotoxicity against human IGROV1 cells assessed as cell growth at 10 uM after 48 hrs by SRB assay relative to control; settings: IGROV-1, 48 h, read-out: Activity; outline: as §3
SK-MEL-5 = test: Cytotoxicity against human SK-MEL-5 cells assessed as cell growth at 10 uM after 48 hrs by SRB assay relative to control; settings: SK-MEL-5, 48 h, read-out: Activity; outline: as §2
OVCAR-8 = test: Cytotoxicity against human OVCAR8 cells assessed as cell growth at 10 uM after 48 hrs by SRB assay relative to control; settings: OVCAR-8, 48 h, read-out: Activity; outline: as §2
U-251 = test: Cytotoxicity against human U251 cells assessed as cell growth at 10 uM after 48 hrs by SRB assay relative to control; settings: U-251, 48 h, read-out: Activity; outline: as §1
LOX IMVI = test: Cytotoxicity against human LOXIMVI cells assessed as cell growth at 10 uM after 48 hrs by SRB assay relative to control; settings: read-out: Activity; outline: as §3
UO-31 = test: Cytotoxicity against human UO31 cells assessed as cell growth at 10 uM after 48 hrs by SRB assay relative to control; settings: UO-31, 48 h, read-out: Activity; outline: as §1
HCT-116 = test: Cytotoxicity against human HCT116 cells assessed as cell growth at 10 uM after 48 hrs by SRB assay relative to control; settings: HCT-116, 48 h, read-out: Activity; outline: as §3
NCI-H23 = test: Cytotoxicity against human NCI-H23 cells assessed as cell growth at 10 uM after 48 hrs by SRB assay relative to control; settings: NCI-H23, 48 h, read-out: Activity; outline: as §2
OVCAR-4 = test: Cytotoxicity against human OVCAR4 cells assessed as cell growth at 10 uM after 48 hrs by SRB assay relative to control; settings: OVCAR-4, 48 h, read-out: Activity; outline: as §2
MCF7 = test: Cytotoxicity against human MCF7 cells assessed as cell growth at 10 uM after 48 hrs by SRB assay relative to control; settings: MCF7, 48 h, read-out: Activity; outline: as §3
HCC 2998 = test: Cytotoxicity against human HCC2998 cells assessed as cell growth at 10 uM after 48 hrs by SRB assay relative to control; settings: HCC 2998, 48 h, read-out: Activity; outline: as §3
NCI-H460 = test: Cytotoxicity against human NCI-H460 cells assessed as cell growth at 10 uM after 48 hrs by SRB assay relative to control; settings: NCI-H460, 48 h, read-out: Activity; outline: as §2
K562 = test: Cytotoxicity against human K562 cells assessed as cell growth at 10 uM after 48 hrs by SRB assay relative to control; settings: K562, 48 h, read-out: Activity; outline: as §3
Malme-3M = test: Cytotoxicity against human MALME-3M cells assessed as cell growth at 10 uM after 48 hrs by SRB assay relative to control; settings: read-out: Activity; outline: as §3
RPMI-8226 = test: Cytotoxicity against human RPMI8226 cells assessed as cell growth at 10 uM after 48 hrs by SRB assay relative to control; settings: RPMI-8226, 48 h, read-out: Activity; outline: as §2
CCRF-CEM = test: Cytotoxicity against human CCRF-CEM cells assessed as cell growth at 10 uM after 48 hrs by SRB assay relative to control; settings: read-out: Activity; outline: as §3
CAKI-1 = test: Cytotoxicity against human Caki1 cells assessed as cell growth at 10 uM after 48 hrs by SRB assay relative to control; settings: CAKI-1, 48 h, read-out: Activity; outline: as §3

| SMILES | growth at 10 µM (TK-10) [%] | growth at 10 µM (SF-268) [%] | growth at 10 µM (COLO 205) [%] | growth at 10 µM (HT-29) [%] | growth at 10 µM (SN12C) [%] | growth at 10 µM (SNB-75) [%] | growth at 10 µM (NCI-H322M) [%] | growth at 10 µM (BT-549) [%] | growth at 10 µM (UACC-62) [%] | growth at 10 µM (RXF 393) [%] | growth at 10 µM (SR) [%] | growth at 10 µM (DU-145) [%] | growth at 10 µM (OVCAR-3) [%] | growth at 10 µM (SK-MEL-28) [%] | growth at 10 µM (IGROV-1) [%] | growth at 10 µM (SK-MEL-5) [%] | growth at 10 µM (OVCAR-8) [%] | growth at 10 µM (U-251) [%] | growth at 10 µM (LOX IMVI) [%] | growth at 10 µM (UO-31) [%] | also measured |
| --- | --- | --- | --- | --- | --- | --- | --- | --- | --- | --- | --- | --- | --- | --- | --- | --- | --- | --- | --- | --- | --- |
| O=C1c2ccccc2C(=O)c2c1cc(SCc1ccc(Cl)cc1)c1nsnc21 | 122 | 107 | 99.9 | 96.4 | 93.6 | 63.4 | 94.1 | 115 | 102 | 105 | 63.7 | 115 | 113 | 95.3 | 84.2 | 89.6 | 94.2 | 94.4 | 86.7 | 68.5 | growth at 10 µM (HCT-116): 115%; growth at 10 µM (NCI-H23): 82.1%; growth at 10 µM (OVCAR-4): 84.2%; growth at 10 µM (MCF7): 83%; growth at 10 µM (HCC 2998): 103%; growth at 10 µM (NCI-H460): 105%; growth at 10 µM (K562): 67.5%; growth at 10 µM (Malme-3M): 86.4%; growth at 10 µM (RPMI-8226): 86.8% |
| CC(C)Sc1cc2c(c3nsnc13)C(=O)c1ccccc1C2=O | 30.3 | 7.06 | 102 | 48.1 | -28.6 | 9.12 | -0.8 | 10.8 | -57.1 | 13.6 | -48 | 6.66 | -60.3 | -8.32 | -32.9 | -99.2 | -22.6 | -23.1 | -21.6 | -28.4 | growth at 10 µM (HCT-116): -36.7%; growth at 10 µM (NCI-H23): -42.2%; growth at 10 µM (OVCAR-4): -100%; growth at 10 µM (MCF7): -68.8%; growth at 10 µM (HCC 2998): 21%; growth at 10 µM (CCRF-CEM): -45%; growth at 10 µM (CAKI-1): -5.68%; growth at 10 µM (NCI-H460): 4.92%; growth at 10 µM (K562): -26.2%; growth at 10 µM (Malme-3M): -86%; growth at 10 µM (RPMI-8226): -38% |
